The text below walks through data of ChEMBL document CHEMBL4732136, “Synthesis, Tumor Specificity, and Photosensitizing Efficacy of Erlotinib-Conjugated Chlorins and Bacteriochlorins: Identification of a Highly Effective Candidate for Photodynamic Therapy of Cancer” (J Med Chem, 2021).

The test system of one series is HN-85-1-3. Briefly: Photodynamic therapy in human HN-85-1-3 cells assessed as induction of STAT3 cross-linking treated with compound followed by diode laser irradiation at 3 J/cm2 by immunoblot analysis. Type of series: functional, cell-based. The gist of the method:
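Primary HN-85-1-3 tumor epithelial cells loaded with graded PS doses; uptake quantified by fluorescence before light. Dishes irradiated at 37°C with 665 nm diode laser, 6 mW/cm², 3 J/cm² total. Cells lysed in RIPA immediately after light; STAT3 crosslinking and EGFR analysed by SDS-PAGE immunoblot.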

Series [1] in a line: Drug uptake in tumor of iv dosed SCID mouse xenografted with UMUC3 cells by fluorescence imaging analysis. The following applies: in vivo.
Series [2] is described as follows: Drug uptake in human FaDu clone 49 cells assessed as increase in drug retention at 1.6 uM in RPMI medium with 10% FBS followed by 48 hrs chase period by inverted fluorescence microscopic analysis.
Series [3] is described as follows: Drug uptake in tumor of SCID mouse xenografted with human FaDu cells at 0.47 to 0.125 micromol/kg, iv pretreated with compound followed by light irradiation at a dose of 135 J/cm2 and 75 mW/cm2 and measured at 24 hrs by IVIS analysis. Type of series: ADME, organism-based, Neoplasm. The following applies: in vivo, dose 0.47-0.125 µmol/kg. In outline:
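Female SCID mice bearing FaDu tumors 4–5 mm in diameter, 3 per group. PS in 1% Tween80/5% dextrose given iv at 0.47, 0.25 or 0.125 μmol/kg. IVIS whole-body fluorescence imaged at several time points; average radiant efficiency measured in tumor, liver and skin.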
Background: A xenograft is tissue or cells of one species grown in another, often human tumour cells in immunodeficient mice.

The test system of series [4] is UMUC3. The series is described as follows: Photosensitizing activity in human UMUC3 cells assessed as reduction in cell viability pretreated with compound for 24 hrs followed by light irradiation at 1 J/cm2 and measured after 48 hrs by MTT assay. It is filed as functional, cell-based. The settings on record: UMUC3, light or radiation study. The gist of the method:
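Cells plated 0.01x10⁶ to 0.05x10⁶ cells/ml and allowed to adhere 24 h before photosensitizer was added, top dose 1600 nM with 2-fold serial dilutions. Plates received no light (0 J/cm²) or 1 J/cm² at 565 mW, 15 cm spot. After 48 h, MTT added for 3 h, formazan solubilized in DMSO and read at 570 nm; IC₅₀ fitted from dose-response.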
(Tetrazolium dyes change colour on reduction, which living cells bring about.)

Series [5] can be described thus: Drug uptake in human CFSE-stained HN-121 cells assessed as increase in drug retention at 1.6 uM in medium with 10% FBS followed by 48 hrs chase period by inverted fluorescence microscopic analysis. It is filed as ADME, cell-based. The following applies: hn-121, 48 h.
Series [6] has as its system FaDu. Briefly: Photodynamic antitumor activity against human FaDu cells xenografted in SCID mouse assessed as cure rate at 0.25 micromol/kg, iv pretreated with compound followed by light irradiation at a dose of 135 J/cm2 and 75 mW/cm2 measured after 60 days post dose relative to control. It is filed as functional. The settings on record: dose 0.25 µmol/kg; time 60 day. In outline:
(§1)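 FaDu-bearing female SCID mice (5 per group per experiment) given iv PS at 0.47, 0.25 or 0.125 μmol/kg in Tween80/dextrose. Tumors irradiated 24 h post-injection at 665 nm, 135 J/cm², 75 mW/cm². Tumor growth measured daily for 60 days, with euthanasia above 400 mm³. Cure taken as tumor-free at day 60; survival analysed by log-rank test.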

Series [7] can be described thus: Drug uptake in skin of SCID mouse xenografted with human UMUC3 cells at 0.25 micromol/kg, iv pretreated with compound followed by light irradiation at a dose of 135 J/cm2 and 75 mW/cm2 measured after 2 to 8 hrs by IVIS analysis. Type of series: ADME, organism-based, Skin of body. The following applies: in vivo, time 2-8 hrs, dose 0.25 µmol/kg. The gist of the method:
(§2)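 Female SCID mice with UMUC3 flank/shoulder tumors, 3 per group. PS in 1% Tween80/5% dextrose given iv at 0.47, 0.25 or 0.125 μmol/kg. Whole-body fluorescence imaging by IVIS at several times after injection; average radiant efficiency measured in tumor, liver and skin.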

A short description of series [8]: Drug uptake in skin of SCID mouse xenografted with human UMUC3 cells at 0.125 micromol/kg, iv pretreated with compound followed by light irradiation at a dose of 135 J/cm2 and 75 mW/cm2 measured after 2 to 24 hrs by IVIS analysis. Type of series: ADME, organism-based, Skin of body. The settings on record: in vivo, time 2-24 hrs, dose 0.125 µmol/kg. The gist of the method: as §2

The nature of series [9]: Drug uptake in skin of iv dosed SCID mouse xenografted with human UMUC3 cells by fluorescence imaging analysis. It is filed as ADME, organism-based, Skin of body. The following applies: in vivo.
Series [10] in a line: Drug uptake in liver of SCID mouse xenografted with human UMUC3 cells at 0.25 micromol/kg, iv pretreated with compound followed by light irradiation at a dose of 135 J/cm2 and 75 mW/cm2 measured after 2 to 8 hrs by IVIS analysis. Type of series: ADME, organism-based. The settings on record: in vivo, time 2-8 hrs, dose 0.25 µmol/kg. The gist of the method: as §2
Series [11] concerns FaDu. Briefly: Photodynamic antitumor activity against human FaDu cels xenografted in SCID mouse assessed as cure rate at 0.47 micromol/kg, iv pretreated with compound followed by light irradiation at a dose of 135 J/cm2 and 75 mW/cm2 and measured at 24 hrs post dose relative to control. Type of series: functional. The settings on record: dose 0.47 µmol/kg. The gist of the method: as §1

The nature of series [12]: Drug uptake in human HNT1 cells at 3.2 uM incubated for 30 mins in DMEM media with 10% FBS followed by […] in compound-free medium by inverted fluorescence microscopic analysis. Type of series: ADME, cell-based. The following applies: hnt1, 0.5 h, in the assay text read “in serum-free medium” for “in DMEM media with 10% FBS”. The gist of the method:
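Confluent HNT1 cultures (passage 116) given 3.2 μM PS for 30 min in serum-free medium, then 5 h in serum-containing medium with PS, then 15 h chase in serum medium without PS. Fluorescence recorded at 100X with varied camera exposures and quantified digitally; pixel signal normalized to time and cell number.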

Series [13] can be described thus: Drug uptake in tumor of iv dosed SCID mouse xenografted with human UMUC3 cells by fluorescence imaging analysis. Type of series: ADME, organism-based, Neoplasm. The settings on record: in vivo.
In series [14] the test system is UMUC3. Briefly: Photodynamic antitumor activity against human UMUC3 cells xenografted in SCID mouse assessed as tumor retention at 0.25 micromol/kg, iv pretreated with compound followed by light irradiation at a dose of 135 J/cm2 and 75 mW/cm2 measured at day 60 post dose relative to control. The settings on record: dose 0.25 µmol/kg; time 60 day. It is filed as functional. In outline:
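UMUC3-bearing female SCID mice given iv PS in 1% Tween80/5% dextrose. Mice restrained and tumors irradiated at 665 nm, 135 J/cm² over 30 min at 75 mW/cm², at the time of maximal tumor uptake. Tumor regrowth measured daily for 60 days; mice euthanized above 400 mm³. Cure plotted as survival curves and compared by log-rank (Mantel-Cox) test.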

The IC50 is the midpoint of a concentration-inhibition curve. For the molecule `CCC1=C(C)c2cc3[nH]c(cc4nc(c5c6[nH]c(cc1n2)c(C)c6C(=O)C5)[C@@H](CCC(=O)OC)[C@@H]4C)c(C)c3C(C)OCc1cccc(C#Cc2cccc(Nc3ncnc4cc(OCCOC)c(OCCOC)cc34)c2)c1` (stereo not given in full), the Activity result with HN-85-1-3 is “Dose-dependent effect”; in the series on FaDu [6], 80%; in the series with FaDu [11], 92%; in the series with UMUC3 [14], 50%. Also, the Drug uptake result in [1], in series [2], in series [3], in series [5], in series [7] and in series [8] was “Active” in each case. Moreover, the Drug uptake result in series [9], in series [10], in series [12] and in [13] was “Active” throughout. Further, the IC50 with UMUC3 [4] was 59.4 nM.
